# AP complement: alternative pathway complement inhibition, orthogonal assay | Human serum alternative complement pathway, LPS-coated ELISA, C3 deposition; tested in compound mixtures | inhibition, % at 5 µM | 62,000 tested, 0.08% active;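 active = inhibition above 30% in each of the two pooled mixtures holding the compound, so the lower value exceeds 30%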;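 also: 0% = serum in Mg-EGTA without compound and 100% = EDTA serum blank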
#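 Medium: diluted human serum in Mg2+-EGTA GVB++. Assay system: human serum complement alternative pathway, C3 deposition onto LPS. Also added: Plate-bound LPS. Technique: Anti-C3 ELISA, OD 450 nm. Measure: percent inhibition. Incubation: 1 h at 37 °C. Dosing: 5 µM each compound, pools of ten, 50 µM per pool.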
# PLK1 kinase inh: blocks human PLK1 kinase activity. P53350. recombinant PLK1 kinase, TR-FRET peptide phosphorylation. inhibition, % at 10 µM. 97,000 tested, 0.53% active;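 active = inhibition of 50% or more in the single-concentration screen; inactive = inhibition below 50%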;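 also: 0% = DMSO max control and 100% = H-89 dihydrochloride min control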
# Plk1 PBD FP: Plk1 (human) PBD binding inhibition. P53350. Plk1 PBD phosphopeptide binding, fluorescence polarization. inhibition, %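 (tested at about 20 µM)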. 97,000 tested, 0.13% active; in the data active = inhibition above about 34%, passing the limit was not always enough
# HePTP inhibitor: inhibitors of human HePTP phosphatase; inhibition, % at 20 µM; P35236; recombinant HePTP phosphatase activity, OD absorbance; 110,000 tested, 0.64% active; AID 521; in the data active = inhibition above about 50%;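 also: plate controls were vehicle for no effect and reference inhibitor for full effect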
# PTK2B oligo ant: Pyk2 (human) oligomerization antagonism; Q14289; Q293 cells, Pyk2 FERM NanoBiT luminescence; hits give low values; z-score (the deposit names both 25 µM and 10 µM); 99,000 tested, 0.83% active; AID 1347419;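 active = Z-score of -3 or lower, scaled per plate to the spread of control and sample wells; inactive = z-score above -3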;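 also: negative z-score means lost luminescence so less FERM oligomerization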
# Target sequence (Q14289 whole entry, looked up): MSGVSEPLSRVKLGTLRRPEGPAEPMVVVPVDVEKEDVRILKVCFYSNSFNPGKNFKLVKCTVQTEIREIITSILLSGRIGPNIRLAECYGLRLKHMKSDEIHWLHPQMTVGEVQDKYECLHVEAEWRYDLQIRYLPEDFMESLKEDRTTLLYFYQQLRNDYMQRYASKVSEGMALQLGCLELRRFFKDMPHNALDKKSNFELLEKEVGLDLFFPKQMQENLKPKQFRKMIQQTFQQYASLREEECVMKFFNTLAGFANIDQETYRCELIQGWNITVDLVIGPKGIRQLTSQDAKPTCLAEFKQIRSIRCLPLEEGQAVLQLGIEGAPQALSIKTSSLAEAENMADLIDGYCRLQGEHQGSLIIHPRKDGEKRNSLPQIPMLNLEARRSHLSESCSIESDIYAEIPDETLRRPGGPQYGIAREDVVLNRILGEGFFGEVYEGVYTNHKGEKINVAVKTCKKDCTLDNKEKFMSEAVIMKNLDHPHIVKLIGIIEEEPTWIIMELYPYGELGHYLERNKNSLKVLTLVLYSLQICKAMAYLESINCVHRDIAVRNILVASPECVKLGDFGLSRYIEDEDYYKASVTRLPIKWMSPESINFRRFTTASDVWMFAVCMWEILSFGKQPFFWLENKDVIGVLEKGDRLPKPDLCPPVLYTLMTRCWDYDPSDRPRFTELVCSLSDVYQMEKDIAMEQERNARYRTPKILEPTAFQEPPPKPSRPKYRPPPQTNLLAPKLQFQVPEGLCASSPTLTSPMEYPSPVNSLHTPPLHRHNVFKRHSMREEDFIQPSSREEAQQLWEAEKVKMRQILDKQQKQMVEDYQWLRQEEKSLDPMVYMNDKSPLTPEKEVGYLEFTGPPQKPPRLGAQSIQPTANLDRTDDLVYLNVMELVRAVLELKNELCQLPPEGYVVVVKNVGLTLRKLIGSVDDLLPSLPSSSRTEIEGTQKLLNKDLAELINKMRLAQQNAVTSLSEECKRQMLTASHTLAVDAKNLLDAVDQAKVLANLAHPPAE
# HEK293 NFkB inh: inhibitors of the PMA/ionomycin-induced NF-kB reporter in HEK293 cells | HEK-293 NF-kB luciferase reporter, luminescence | 62,000 tested, 0.21% active | inhibition, % at 3 µM | AID 465;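 active = inhibition above the mean of all tested compounds plus 3 SD, cut at about 40% in these data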;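 also: 0% = stimulated DMSO wells and 100% = 10 µM reference inhibitor 5653914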
#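 Material: HEK-293 cells with stable firefly luciferase reporter driven by four HIV NF-kB elements / Also added: PMA plus ionomycin mix as NF-kB-activating stimulus / Compound dosing: 3 µM once, 0.30% DMSO / Times: 1 h pretreatment, 16 h stimulation, 37 °C / Signal: luminescence / Evaluation: per-plate % inhibition versus controls / Benchmarks: DMSO and 10 µM reference inhibitor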
# Starred values were filed as active, the others as inactive; x = no result given; ! = not active in a repeat. A selection: hits, their analogues and other compounds. The true share with any hit is near 1.5%.
SMILES,AP complement,PLK1 kinase inh,Plk1 PBD FP,HePTP inhibitor,PTK2B oligo ant,HEK293 NFkB inh
O=S(=O)(c1ccc2c(c1)OCCO2)N1CCC(c2nc3ccccc3s2)CC1,-7,-9,-1,-4,-3.1*,18
O=C(Nc1ccc(O)cc1)c1ccc(C(=O)c2ccccc2)o1,20,-16,6,3,-3.2*,13
Cc1ccc(C2CC(C(F)(F)F)n3nc(C(=O)NCc4c(C)nn(C)c4C)c(Cl)c3N2)cc1 (centres undefined),7,-12,-10,0,-3.5*,22
CC12CCC3C(CCC4CCCCC43C)C1CC/C2=N\O (centres undefined),x,x,x,9,x,x
C(=C/c1ccnc2nc(SC/C=C/c3ccccc3)nn12)/c1ccccc1,x,-1,-32,x,-3*,x
CCOC(=O)C1=C(c2ccccc2)N=c2s/c(=C\c3ccco3)c(=O)n2C1c1cccc(OC)c1OC (centres undefined),x,x,x,-11,x,x
Cc1ccc2nc(N/N=C\c3ccc([N+](=O)[O-])o3)nc(-c3ccccc3)c2c1,x,-12,-8,3,-4*,x
Cn1c(=O)[nH]c(=O)c2c1nc(Br)n2CC(O)c1ccccc1 (centres undefined),42*,-11,11,4,1.9,2
CC(C)Cc1nc2n[nH]c(N)c2c2c1CCCC2,x,69*,-7,x,-1.6,x
Cc1ccc(C(=O)NC(NC(=S)Nc2cc(C)ccc2C)C(Cl)(Cl)Cl)cc1 (centres undefined),x,x,x,75*,x,x
CC(C)c1ccc(N=c2c([N+](=O)[O-])nn(-c3ccc4c(c3)OCCO4)n2O)cc1,x,0,-15,x,-4*,x
CCOC(=O)c1ccc(NS(=O)(=O)N2CCCCCC2)cc1,0,-13,-12,2,-3.1*,5
CCCC1(O)CC(c2ccccc2)N(C)C(c2ccccc2)C1C (centres undefined),x,x,x,1,x,x
Cc1cc(C)cc(N2C(=O)C3C(c4ccccc4Cl)OC4(C(=O)c5ccccc5C4=O)C3C2=O)c1 (centres undefined),x,x,x,-12,x,x
CCOC(=O)c1cc(-c2ccc(/C=C3/C(=O)NC(=O)C(C#N)=C3C)o2)ccc1Cl,x,10,5,x,-0.2,x
Cc1ccc(-c2nn3c(=O)cc(N4CCN(c5ccc(C(F)(F)F)cc5[N+](=O)[O-])CC4)nc3s2)cc1,x,x,x,0,x,x
CC(CN(C)Cc1ccccc1)OC(=O)C1COc2ccccc2O1 (centres undefined),15,62*,-4,4,x,8
COC(=O)c1ccc(C(=O)OC)c(NC(=O)CCC(=O)O)c1,10,-5,-1,102*!,0.18,5
COc1ccc(C(=O)Nc2ccc(OC)c(OC)c2)c(OC)c1,x,x,x,6,x,x
Cc1cccc(NS(=O)(=O)c2ccc(C)c(C(=O)OCC(=O)Nc3cc(C)on3)c2)c1,-10,-10,-11,-10,-3.8*,5
COc1ccc(C=C2C(=O)c3ccccc3C2=O)c(O)c1,x,x,x,2,x,x
COCCn1c(SCc2ccc(C(=O)OC)o2)nnc1-c1c[nH]c2ccccc12,18,59*,4,1,x,16
CC(=O)NCC(=O)N(Cc1ccco1)C1(C(=O)NC2CCCCC2)CCCCC1,8,0,-13,-2,0.42,4
S=C1NNC2(NN1)C1CC3CC(C1)CC2C3,x,56*,-7,x,0.9,x
C=C(C)COc1ccc(-c2[nH]ncc2-c2ccccc2OC)c(O)c1,1,-2,4,3,-2,10
SMILES,AP complement,PLK1 kinase inh,Plk1 PBD FP,HePTP inhibitor,PTK2B oligo ant,HEK293 NFkB inh
O=[N+]([O-])c1ccc(/C=N/Nc2nc(-c3ccccc3)c3cc(Br)ccc3n2)o1,x,-13,-4,x,-2.2,x
CCOC(=O)C1CCCN(C(=O)CNS(=O)(=O)c2ccc(Br)s2)C1 (centres undefined),3,-2,-26,16,0.24,-2
CC1=C(C#N)c2nc(N)c(C#N)c(C)c2/C1=C\c1ccc(-c2cccc([N+](=O)[O-])c2)o1,x,x,x,-2,x,x
COc1ccc(C2CC(=O)C3=C(C2)Nc2ccccc2NC3c2cc(Br)ccc2OC)cc1 (centres undefined),x,x,x,3,x,x
Cc1ccc(NCC(=O)N/N=C\c2ccccc2OCC(=O)O)cc1,x,x,x,0,x,x
COc1ccc(OC)c(C(c2nnnn2C2CCCC2)N2CCN(c3ccc(F)cc3)CC2)c1 (centres undefined),5,-8,-3,4,-3.2*,26
COC(=O)C1=C(C)N=C2SC(C)C(=O)N2C1c1cccc(F)c1 (centres undefined),x,-3,5,3,-3.6*,x
CCn1c2ccccc2c2cc(Nc3cc(C)nc4ncnn34)ccc21,6,x,x,11,x,47*
CN1c2ccccc2C(O)=C(C(=S)Nc2ccc(Cl)cc2)S1(=O)=O,x,-18,11,x,-3.2*,x
COc1ccc(OC)c(N(CC(=O)NC(C)(C)CO)S(=O)(=O)c2ccccc2)c1,x,x,x,8,x,x
CCOC(=O)N1CCC(Nc2c(OCC)c(=O)c2=O)CC1,5,69*,-1,-3,x,3
CCOC(=O)c1[nH]c(COC(=O)CCOc2ccccc2OC)c(C(=O)OCC)c1C,x,-8,4,x,-0.16,x
COc1ccc(/C=N/Nc2cc(N3CCOCC3)ncn2)cc1,x,x,x,7,x,x
COc1cc2nc(-c3ccc(Oc4ccc([N+](=O)[O-])cc4)cc3)oc(=O)c2cc1OC,x,x,x,-6,x,x
COc1cccc(NC(=O)COc2ccc3ccccc3c2)c1,x,x,x,5,x,x
O=C(Nc1ccc(O)cc1)c1ccc(-c2ccccc2)cc1,x,x,x,1,x,x
Cc1c(NC(=O)CN2CCN(C(c3ccccc3)c3ccccc3)CC2)c(=O)n(-c2ccccc2)n1C,10,-10,-9,6,-3.5*,10
Cc1csc(NC(=O)CSc2nc(C(C)C)nc3c2c(=O)n(C)c(=O)n3C)n1,17,66*,12,4,x,6
O=C1c2[nH]nc(-c3ccccc3)c2C(c2ccccc2F)N1c1ccccc1 (centres undefined),x,x,x,-11,x,x
COC(=O)C1C2C=CC3(CN(C(C)C)C(=O)C13)O2 (centres undefined),10,55*,13,1,x,0
Cc1ccccc1CNS(=O)(=O)c1ccccc1,x,x,x,4,x,x
CC1(C)C(=O)N(Cc2ccccc2)c2ccccc2N1C(=O)c1ccc([N+](=O)[O-])cc1,x,x,x,74*,x,x
Cc1cc(C)nc(N(C#N)CCOc2ccc(Cl)cc2)n1,x,-11,-2,x,-4.2*,x
CN(C)Cc1c(O)c[n+]([O-])c2ccccc12,x,x,x,103*,x,x
O=Cc1cn[nH]c1-c1ccc(Cl)cc1,x,x,x,1,x,x
SMILES,AP complement,PLK1 kinase inh,Plk1 PBD FP,HePTP inhibitor,PTK2B oligo ant,HEK293 NFkB inh
COc1cccc(-c2csc3nc[nH]c(=O)c23)c1,6,61*,-8,3,-0.17,6
Clc1ccc(Cn2ncc3c(N4CCCCC4)ncnc32)cc1,0,-12,-3,-7,-2,-2
CCOc1cc(-c2cc(-c3ccc(C)cc3)nc(N)c2C#N)ccc1O,x,-4,-31,x,-3.8*,x
COc1ccc(NC(=O)Cn2nc(C(F)(F)F)c(Br)c2C)c(OC)c1,x,x,x,6,x,x
O=C(O)c1ccc(/C=C2\SC(=O)N(c3ccc(F)cc3)C2=O)cc1,x,x,x,100*,x,x
CC(=O)c1cccc(-c2ccc(/C=C3\C(=O)NC(=O)C(C#N)=C3C)o2)c1,x,x,x,72*,x,x
O=C(Cc1cccs1)N(Cc1cccs1)C1(C(=O)NC2CCCC2)CCCCC1,x,-10,-19,x,-3.4*,x
CN1CCN(c2cc(=O)n(C3CCCCC3)c(=O)[nH]2)CC1,27,65*,4,0,x,6
CCOC(=O)c1cn(-c2ccccc2)nc1-c1cccnc1,10,x,x,10,-2,-3
